Consider 6 compounds from ChEMBL document CHEMBL1144485, “The synthesis and the in vitro cytotoxicity studies of bisnaphthalimidopropyl polyamine derivatives against colon cancer cells and parasite Leishmania infantum” (Bioorg Med Chem, 2007).

SMILES strings stand for the structures. pIC50: −log10 of the molar value.

What is called pIC50 is the negative decadic logarithm of the IC50, by convention in mol/L. A lower pIC50 goes with a high IC50.

Test [1] relates to Caco-2. Description: Cytotoxicity activity against Caco-2 cells after 24 by MTT assay. It counts as cell-based. To be noted: Homo sapiens. The essentials: (§1)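 Caco-2 cells in Earle's MEM with 10% FCS, glutamine, non-essential amino acids, penicillin/streptomycin; seeded at 2 × 10^4 cells cm−2, 24 h before drug. Compounds (stock in 20% DMSO, diluted in medium) at 0.01–40 µM for 24 or 48 h, 37 °C. MTT 1 mg/ml in serum-free medium 4 h, DMSO solubilisation, A560. IC50 = 50% absorbance reduction vs control from fitted log line; six replicates, mean ± SD.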

For test [2], the system named is Caco-2. Description: Cytotoxicity activity against Caco-2 cells after 48 by MTT assay. The following applies: Homo sapiens. It counts as cell-based. The essentials: as §1
The test system of another test is Leishmania infantum. Description: Cytotoxicity activity against Leishmania infantum after 72 hrs by MTT assay. It counts as functional, organism-based. The procedure, abridged: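 L. infantum promastigotes (clone MHOM/MA671TMA-P263), log phase (2-day culture), grown at 27 °C in RPMI with 10% heat-inactivated FBS, 2 mM glutamine, 20 mM Hepes, penicillin/streptomycin. 10^6/ml exposed to serial drug concentrations (0.30–100 µM) for 3 days, 27 °C. MTT 0.25 mg/ml final, 4 h, 27 °C; SDS/DMF pH 4.8 lysis 1 h at 37 °C, A550. Growth IC50 by linear regression; at least five assays, ± SD.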
On the technique in general: Formazan colour is commonly taken as a measure of viable cells.

As to `O=C1c2cccc3cccc(c23)C(=O)N1CCCNCCCCCCCCCCNCCCN1C(=O)c2cccc3cccc(c23)C1=O` [BNIPDADEC], the pIC50 in the test with Caco-2 [1] was 6.11; in the test on Caco-2 [2], 6.44.

Take `O=C1c2cccc3cccc(c23)C(=O)N1CCCNCCCCCCCCCNCCCN1C(=O)c2cccc3cccc(c23)C1=O` [BNIPDANON]: the negative logarithm of the IC50 (pIC50) with Caco-2 [1] was 5.44; in the test on Caco-2 [2], 6.17; with Leishmania infantum, 6.11.

With `O=C1c2cccc3cccc(c23)C(=O)N1CCCNCCCCCCCCNCCCN1C(=O)c2cccc3cccc(c23)C1=O` [BNIPDAOCT], the figures for the pIC50 in the test on Caco-2 [1], in the test with Caco-2 [2] and with Leishmania infantum were 5.21, 5.49 and 6.11, respectively.

For `O=C1c2cccc3cccc(c23)C(=O)N1CCCNCCNCCNCCCN1C(=O)c2cccc3cccc(c23)C1=O` [BNIPDETA], the negative-log IC50 (pIC50) was 4.66 in the test on Caco-2 [1], 4.65 in the test with Caco-2 [2] and 6.13 with Leishmania infantum.

As to `O=C1c2cccc3cccc(c23)C(=O)N1CCCNCCCNCCCNCCCN1C(=O)c2cccc3cccc(c23)C1=O` [BNIPDPTA], the pIC50 in the test on Caco-2 [1] was 5.29; in the test with Caco-2 [2], 5.81; with Leishmania infantum it was 5.81.

As to `O=C1c2cccc3cccc(c23)C(=O)N1CCCNCCCCNCCCNCCCN1C(=O)c2cccc3cccc(c23)C1=O` [BNIPSPD], the values for the pIC50 in the test with Caco-2 [1], in the test on Caco-2 [2] and in the test on Leishmania infantum were 6.33, 6.82 and 6.33, respectively.
